Data set [1] relates to EOL1. The data set is described as follows: Antitumor activity against human EOL-1 cells xenografted in nu/nu mouse assessed as tumor growth inhibition at 50 mg/kg/day, ip. It is filed as functional. The conditions noted are these: read-out: TGI. In a few lines:
(§1)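 Female nu/nu mice (6 weeks) given subcutaneous right-flank injection of 5 million EOL-1 cells in PBS/Matrigel 1:1. At 200–400 mm3 tumors, randomized to groups of 6 and dosed daily i.p. for 14 days at 25, 50 or 100 mg/kg/d in 0.5% methylcellulose/0.4% Tween80. Tumor volume = W²×L/2, measured daily.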
(A xenograft is tissue or cells of one species grown in another, often human tumour cells in immunodeficient mice.)

The subject of data set [2] is EOL1. The data set is described as follows: Antiproliferative activity against human EOL-1 cells after 72 hrs by CellTiter-Glo or CCK-8 assay. Format: functional. The conditions noted are these: EOL1, 72 h. A digest of the protocol: (§2)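 Cells in RPMI 1640 with 10% FBS at 37 °C, 5% CO2, seeded at 1–3 × 10^4 cells/mL with serial compound dilutions for 72 h. Viability read by CellTiter-Glo luminescence or CCK-8 absorbance (450/655 nm), normalized to DMSO control.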
On the technique in general: Cellular ATP, detected with luciferase, serves as a proxy for viable cell number.

Data set [3] addresses T1, Platelet-derived growth factor receptor alpha (Homo sapiens, UniProt P16234). The conditions noted are these: 1 uM.
Data set [4] deals with EOL1. The experiment in a line: Antitumor activity against human EOL-1 cells xenografted in nu/nu mouse assessed as tumor growth inhibition at 100 mg/kg/day, ip. Format: functional. Particulars: read-out: TGI. In a few lines:
as §1

Data set [5] in a line: AUC (0 to infinity) in Sprague-Dawley rat at 1 mg/kg, iv. It is filed as ADME, organism-based. The conditions noted are these: in vivo. Details: dose 1 mg/kg, time infinity, route intravenous. A digest of the protocol:
(§3)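 Male Sprague-Dawley rats (6–8 weeks) fasted overnight, dosed IV or orally; compound dissolved in 5% DMSO/40% PEG400/55% saline (dosing solution 1 mg/mL). Blood (~0.2 mL) from jugular vein into heparin; IV sampling 1 min–8 h, oral 5 min–24 h. Plasma separated by centrifugation at 2–8 °C, stored at −80 °C until analysis.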

Data set [6] in a line: Cmax in Sprague-Dawley rat at 10 mg/kg, po. Format: ADME, organism-based. Details: dose 10 mg/kg, route oral. Particulars: in vivo. In a few lines: (§4)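 Male Sprague-Dawley rats, 6–8 weeks old and fasted overnight, dosed IV at 1 mg/kg or PO at 10 mg/kg. Formulation was 5% DMSO/40% PEG400/55% saline (1 mg/mL). Jugular blood collected on heparin from 1 min to 8 h (IV) or 5 min to 24 h (PO). Plasma separated by centrifugation at 2–8 °C and stored at −80 °C.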

For data set [7], the target named is T1, Platelet-derived growth factor receptor alpha. The conditions noted are these: NCI-H1703, 1 uM.
Data set [8] relates to EOL1. The data set is described as follows: Antitumor activity against human EOL-1 cells xenografted in nu/nu mouse assessed as tumor growth inhibition at 25 mg/kg/day, ip. Format: functional. Particulars: read-out: TGI. In a few lines:
as §1

A short description of data set [9]: Tmax in Sprague-Dawley rat at 10 mg/kg, po. It is filed as ADME, organism-based. The conditions noted are these: in vivo. In a few lines: as §4
The target of data set [10] is T1, Platelet-derived growth factor receptor alpha. Particulars: 100 nM.
In data set [11] the test system is NCI-H1703. The data set is described as follows: Antiproliferative activity against human NCI-H1703 cells after 72 hrs in presence of PDGF-AA by CellTiter-Glo or CCK-8 assay. Format: functional. The conditions noted are these: NCI-H1703, 72 h. In a few lines:
as §2

Data set [12] can be described thus: Tmax in Sprague-Dawley rat at 1 mg/kg, iv. Format: ADME, organism-based. Particulars: in vivo. A digest of the protocol: as §4
Data set [13] deals with T1, Platelet-derived growth factor receptor alpha. Particulars: 1 uM. This is another data set of the same source.
Data set [14] can be described thus: AUC (0 to t) in Sprague-Dawley rat at 1 mg/kg, iv. Particulars: in vivo. It is filed as ADME, organism-based. A digest of the protocol: as §3
The nature of data set [15]: Oral bioavailability in Sprague-Dawley rat at 10 mg/kg. It is filed as ADME, organism-based. The conditions noted are these: in vivo. A digest of the protocol:
as §4

The next data set concerns Mus musculus. The data set is described as follows: Toxicity in nu/nu mouse xenografted with human EOL-1 cells assessed as change in body weight at 25 to 100 mg/kg/day, ip. It is filed as organism-based. Particulars: in vivo. In a few lines:
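Female nu/nu mice, 6 weeks old, implanted subcutaneously in the right flank with 5 million EOL-1 cells in PBS/Matrigel 1:1. At tumour size 200–400 mm³, mice randomised into groups of 6 and given daily IP doses of 25, 50 or 100 mg/kg in 0.5% methylcellulose/0.4% Tween80, or vehicle, for 14 days. Body weight measured daily and normalised to initial weight; mean ± SEM.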

The nature of data set [16]: Cmax in Sprague-Dawley rat at 1 mg/kg, iv. Particulars: in vivo. Details: dose 1 mg/kg, route intravenous. Format: ADME, organism-based. In a few lines:
as §4

In data set [17] the target is T1, Platelet-derived growth factor receptor alpha. Particulars: NCI-H1703, 1 uM. The source holds these as a separate data set.
Data set [18] relates to NCI-H1703. The experiment in a line: Antiproliferative activity against human NCI-H1703 cells after 72 hrs by CellTiter-Glo or CCK-8 assay. It is filed as functional. The conditions noted are these: NCI-H1703, 72 h. In a few lines: as §2
Data set [19] in a line: AUC (0 to infinity) in Sprague-Dawley rat at 10 mg/kg, po. It is filed as ADME, organism-based. Details: dose 10 mg/kg, route oral, time infinity. The conditions noted are these: in vivo. In a few lines:
as §3

In data set [20] the target is T1, Platelet-derived growth factor receptor alpha. The conditions noted are these: NCI-H1703, 1 uM. This is another data set of the same source.
Data set [21] in a line: AUC (0 to t) in Sprague-Dawley rat at 10 mg/kg, po. The conditions noted are these: in vivo. It is filed as ADME, organism-based. A digest of the protocol: as §3
A short description of data set [22]: Cytotoxicity against mouse BA/F3 cells after 72 hrs by CellTiter-Glo or CCK-8 assay. It is filed as cell-based, BaF3. A digest of the protocol: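 Parental BaF3 or IL-3-independent TEL-kinase BaF3 lines, made by retroviral infection and puromycin selection, grown in RPMI 1640 with 10% FBS. Cells seeded at 1–3 × 10^4 cells/mL with serial compound concentrations for 72 h. Viability read by CellTiter-Glo luminescence or CCK-8 absorbance at 450/655 nm and normalised to DMSO. GI50 obtained by triplicate testing with linear regression. Selectivity is the ratio of the two GI50 values.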

These results are taken from ChEMBL document CHEMBL4229344 (Eur J Med Chem, 2018).

Calls of active or inactive are those of the source. The calls are words filed in the database; no cut-off is given here.

T1 sequence (P16234 whole entry): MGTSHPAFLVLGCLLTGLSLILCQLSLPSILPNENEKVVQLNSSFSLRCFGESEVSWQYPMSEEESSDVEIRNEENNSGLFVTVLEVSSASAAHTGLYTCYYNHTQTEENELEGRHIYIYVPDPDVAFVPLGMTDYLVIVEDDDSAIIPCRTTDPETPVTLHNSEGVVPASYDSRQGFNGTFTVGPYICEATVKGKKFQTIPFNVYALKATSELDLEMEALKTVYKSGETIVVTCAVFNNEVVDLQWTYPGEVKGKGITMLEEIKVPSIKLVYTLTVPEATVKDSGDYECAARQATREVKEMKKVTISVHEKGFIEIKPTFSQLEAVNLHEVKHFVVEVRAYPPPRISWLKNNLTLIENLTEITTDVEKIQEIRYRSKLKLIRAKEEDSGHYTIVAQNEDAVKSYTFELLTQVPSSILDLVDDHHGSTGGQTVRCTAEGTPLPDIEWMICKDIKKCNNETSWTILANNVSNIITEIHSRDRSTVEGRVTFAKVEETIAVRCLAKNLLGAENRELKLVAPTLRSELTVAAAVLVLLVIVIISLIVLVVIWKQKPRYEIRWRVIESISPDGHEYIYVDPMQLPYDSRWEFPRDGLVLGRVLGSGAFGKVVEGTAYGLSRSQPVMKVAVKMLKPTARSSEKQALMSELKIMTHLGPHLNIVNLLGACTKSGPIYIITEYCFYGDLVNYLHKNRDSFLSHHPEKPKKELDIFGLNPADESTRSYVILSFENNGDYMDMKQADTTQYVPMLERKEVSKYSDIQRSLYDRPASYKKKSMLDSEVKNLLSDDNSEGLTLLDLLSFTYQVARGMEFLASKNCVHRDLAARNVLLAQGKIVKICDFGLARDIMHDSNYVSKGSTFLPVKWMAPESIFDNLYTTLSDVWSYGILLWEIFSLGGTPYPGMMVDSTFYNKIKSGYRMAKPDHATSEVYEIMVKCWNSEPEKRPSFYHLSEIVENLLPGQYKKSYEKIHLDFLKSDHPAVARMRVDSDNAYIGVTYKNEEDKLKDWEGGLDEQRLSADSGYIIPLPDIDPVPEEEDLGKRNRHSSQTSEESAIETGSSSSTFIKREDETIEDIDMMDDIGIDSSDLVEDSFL

Take `Cc1ccc(NC(=O)c2ccc(CN3CCN(C)CC3)cc2)cc1Nc1nccc(-c2cccnc2)n1` [IMATINIB]: in the data set on EOL1 [1], the inhibition in vivo at 50 mg/kg/day was 100%. Moreover, the GI50 (as a rule, the concentration at which growth is held to half of that of the control) with EOL1 [2] is under 0.001 µM; in the data set with NCI-H1703 [11] it was 0.23 µM; in the data set with NCI-H1703 [18], 2.1 µM. In addition, the inhibition entry in [3], in data set [7], in [13], in data set [17] and in data set [20] was “Active” in each case. In addition, the inhibition in vivo at 100 mg/kg/day with EOL1 [4] came to 100%. Further, the AUC(0-inf) (in general, total exposure, with the tail of the curve extrapolated) in [5] worked out at 0.869 µg·h/mL; in data set [19], 6.65 µg·h/mL. Further, the Cmax (as a rule, the peak of the concentration-time curve) in [6] came to 0.531 µg/mL; in data set [16] it was 0.547 µg/mL. In the data set with EOL1 [8], the inhibition in vivo at 25 mg/kg/day came out at 99.9%. Moreover, the Tmax (usually the time at which the peak concentration occurs) was 6.67 h in data set [9] and 1.02 min in data set [12]. The inhibition entry in [10] is “inactive”. The area under the curve AUC(0-t) (usually the area under the concentration-time curve up to a stated or last time point) worked out at 0.856 µg·h/mL in [14] and 6.46 µg·h/mL in [21]. Further, in data set [15], the bioavailability – broadly, dose-corrected exposure relative to a reference, in per cent – worked out at 76.5%. Further, in the data set on Mus musculus, the Activity entry is recorded as “Toxic”. In addition, in [22], the GI50 at 72 h was over 10 µM.
